Assays:
Cannabinoid receptor 2 = Cannabinoid receptor 2 (Homo sapiens, UniProt P34972); test: In vitro displacement of CP-55940 binding to human CB2 receptor expressed in CHO cells; format: cell-based
In short: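 Radioligand binding on CHO cells stably expressing recombinant human CB2 receptor; affinity given as Ki (nM).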

Cannabinoid receptor 1 [1] = molecular target: T1, Cannabinoid receptor 1 (Homo sapiens, UniProt P21554); format: cell-based, CHO
Cannabinoid receptor 1 [2] = molecular target: T1, Cannabinoid receptor 1; test: In vitro cannabinoid receptor 1 antagonism of [3H]arachidonic acid release by CHO cells; format: functional, cell-based; details: read-out: pA2 (converted)
[3] = molecular target: ATP-dependent translocase ABCB1 (Homo sapiens, UniProt P08183); test: Membrane passage was expressed as mean percentage of compound transported from bottom to top and from top to bottom at 3 hr after adding the compound; format: functional
P-glycoprotein (ABCB1) = P-glycoprotein (ABCB1) (Homo sapiens, UniProt P08183); test: P-glycoprotein (Pgp) factor was expressed as the ratio ofthe bottom to top transport and top to bottom transport; format: functional; details: not told
Rattus norvegicus = test: In vivo effective dose to produce antagonism of CB agonist (CP-55940) induced hypotension in rat
Mus musculus = test: In vivo effective dose to produce antagonism of CB agonist (WIN-55212) induced hypothermia in mouse

Chain of ATP-dependent translocase ABCB1 (P08183 whole entry): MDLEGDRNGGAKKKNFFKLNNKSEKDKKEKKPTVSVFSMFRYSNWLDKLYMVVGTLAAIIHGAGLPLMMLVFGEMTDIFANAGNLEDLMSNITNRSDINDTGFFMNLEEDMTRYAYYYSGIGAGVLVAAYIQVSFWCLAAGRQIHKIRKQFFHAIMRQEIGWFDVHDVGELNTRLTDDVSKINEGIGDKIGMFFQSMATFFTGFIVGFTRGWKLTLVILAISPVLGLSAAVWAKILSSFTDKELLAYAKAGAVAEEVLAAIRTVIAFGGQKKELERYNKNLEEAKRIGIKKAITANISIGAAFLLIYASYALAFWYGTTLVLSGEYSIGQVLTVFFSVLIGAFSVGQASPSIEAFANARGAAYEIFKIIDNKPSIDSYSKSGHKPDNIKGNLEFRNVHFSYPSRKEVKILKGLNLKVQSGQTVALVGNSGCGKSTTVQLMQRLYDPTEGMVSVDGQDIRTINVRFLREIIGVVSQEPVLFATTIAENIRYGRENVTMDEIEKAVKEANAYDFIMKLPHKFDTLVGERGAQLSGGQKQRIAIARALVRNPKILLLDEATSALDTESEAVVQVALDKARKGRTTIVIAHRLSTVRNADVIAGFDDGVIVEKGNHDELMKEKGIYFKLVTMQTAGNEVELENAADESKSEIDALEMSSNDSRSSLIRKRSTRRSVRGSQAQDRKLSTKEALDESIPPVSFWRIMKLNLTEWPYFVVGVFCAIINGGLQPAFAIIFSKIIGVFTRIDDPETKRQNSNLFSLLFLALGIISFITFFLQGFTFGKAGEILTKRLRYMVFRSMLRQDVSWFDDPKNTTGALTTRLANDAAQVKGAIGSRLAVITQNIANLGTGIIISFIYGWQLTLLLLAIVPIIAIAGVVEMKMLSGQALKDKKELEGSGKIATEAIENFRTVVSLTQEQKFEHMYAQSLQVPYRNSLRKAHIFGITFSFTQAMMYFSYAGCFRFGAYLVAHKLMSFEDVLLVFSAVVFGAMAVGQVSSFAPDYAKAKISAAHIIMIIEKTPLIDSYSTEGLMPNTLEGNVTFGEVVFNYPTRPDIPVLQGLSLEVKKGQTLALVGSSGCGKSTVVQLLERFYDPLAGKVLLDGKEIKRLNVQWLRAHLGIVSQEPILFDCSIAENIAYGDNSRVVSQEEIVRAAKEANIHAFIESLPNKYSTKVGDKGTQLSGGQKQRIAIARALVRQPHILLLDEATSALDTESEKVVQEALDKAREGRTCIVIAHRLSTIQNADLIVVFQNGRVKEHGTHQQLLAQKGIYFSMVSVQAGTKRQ
Chain of P-glycoprotein (ABCB1) (P08183 whole entry): as above
Chain of Cannabinoid receptor 2 (P34972 whole entry): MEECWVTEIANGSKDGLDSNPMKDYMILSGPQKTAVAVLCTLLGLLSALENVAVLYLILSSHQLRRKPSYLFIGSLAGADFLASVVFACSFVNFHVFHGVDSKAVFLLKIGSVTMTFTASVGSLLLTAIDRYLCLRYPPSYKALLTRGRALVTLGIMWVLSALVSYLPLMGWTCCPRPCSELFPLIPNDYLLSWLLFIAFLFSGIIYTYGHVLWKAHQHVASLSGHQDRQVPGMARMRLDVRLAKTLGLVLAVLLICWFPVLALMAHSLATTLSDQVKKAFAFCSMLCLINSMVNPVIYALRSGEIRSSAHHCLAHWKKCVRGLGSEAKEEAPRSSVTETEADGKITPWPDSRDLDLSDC
T1 sequence (P21554 whole entry): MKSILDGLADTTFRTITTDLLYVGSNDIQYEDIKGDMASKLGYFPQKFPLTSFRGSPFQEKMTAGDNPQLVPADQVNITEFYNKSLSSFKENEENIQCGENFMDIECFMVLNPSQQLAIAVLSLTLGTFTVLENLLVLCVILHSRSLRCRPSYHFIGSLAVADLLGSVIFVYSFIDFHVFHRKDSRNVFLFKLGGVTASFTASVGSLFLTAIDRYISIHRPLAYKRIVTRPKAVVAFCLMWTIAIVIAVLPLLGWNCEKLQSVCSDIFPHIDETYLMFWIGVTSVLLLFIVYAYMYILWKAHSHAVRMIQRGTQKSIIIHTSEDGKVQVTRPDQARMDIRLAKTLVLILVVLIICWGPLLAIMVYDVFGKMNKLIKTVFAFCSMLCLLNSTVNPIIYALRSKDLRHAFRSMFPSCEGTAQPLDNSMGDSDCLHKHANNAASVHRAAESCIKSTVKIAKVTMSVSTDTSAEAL

| SMILES | Ki (Cannabinoid receptor 2) [µM] | Ki (Cannabinoid receptor 1 [1]) [µM] | Kb (Cannabinoid receptor 1 [2]) [µM] | Transport [3] [%] | efflux ratio (P-glycoprotein (ABCB1)) | ED50 (Rattus norvegicus) [mg/kg] | LED (Mus musculus) [mg/kg] |
| --- | --- | --- | --- | --- | --- | --- | --- |
| Cc1c(C(=O)NC2CCCC2)nc(-c2ccc(Cl)cc2Cl)n1-c1ccc(Cl)cc1 | 0.357 | 0.033 | – | – | – | – | – |
| Cc1c(C(=O)NC2CCCCCC2)nc(-c2ccc(Cl)cc2Cl)n1-c1ccc(Cl)cc1 | 0.349 | 0.035 | – | – | – | – | – |
| Cc1c(C(=O)NC2CC3CCC2C3)nc(-c2ccc(Cl)cc2Cl)n1-c1ccc(Cl)cc1 (stereo not given) | 0.054 | 0.019 | 0.000794 | – | – | – | – |
| O=C(NN1CCCCC1)c1nc(-c2ccc(Cl)cc2Cl)c(-c2ccc(Cl)cc2)s1 | 5.84 | 0.227 | 0.00794 | 8.3 | 1.7 | > 30 | – |
| O=C(NN1CCCCC1)c1nc(-c2ccc(Cl)cc2Cl)n(-c2ccc(Cl)cc2)c1Cl | 0.823 | 0.027 | 0.00316 | – | – | – | – |
| CCc1c(C(=O)NN2CCCCC2)nc(-c2ccc(Cl)cc2Cl)n1-c1ccc(Cl)cc1 | 0.43 | 0.014 | 0.001 | – | – | 15.8 | 30 |
| O=C(NN1CCCCC1)c1nc(-c2ccc(Cl)cc2)n(-c2ccc(Cl)cc2Cl)n1 | 5.44 | 0.382 | 0.0251 | – | – | – | – |
| O=C(NN1CCCCC1)c1nc(-c2ccc(Cl)cc2Cl)n(-c2ccc(Cl)cc2)c1Br | 0.746 | 0.023 | 0.00398 | – | – | – | – |
| Cc1c(C(=O)OC(C)(C)C)nc(-c2ccc(Cl)cc2Cl)n1-c1ccc(Cl)cc1 | 0.815 | 0.094 | 0.00251 | – | – | – | – |
| Cc1c(C(=O)NCc2ccc(C(F)(F)F)cc2)nc(-c2ccc(Cl)cc2Cl)n1-c1ccc(Cl)cc1 | 1.98 | 0.171 | – | – | – | – | – |
| O=C(NN1CCCCC1)c1nc(-c2ccc(Cl)cc2)c(-c2ccc(Cl)cc2Cl)s1 | 4.67 | > 1 | 0.0631 | – | – | – | – |
| N#Cc1c(C(=O)NN2CCCCC2)nc(-c2ccc(Cl)cc2Cl)n1-c1ccc(Cl)cc1 | 1.59 | 0.03 | – | – | – | – | – |
| Cc1c(C(=O)NN2CCCCC2)nc(-c2ccc(Cl)cc2Cl)n1-c1ccc(C(F)(F)F)cc1 | 0.634 | 0.029 | 0.00251 | – | – | – | – |
| CCN(CC)C(=O)c1nc(-c2ccc(Cl)cc2Cl)n(-c2ccc(Cl)cc2)c1C | 2.52 | 0.828 | 0.0398 | – | – | – | – |
| Cc1c(C(=O)NN2CCCCCC2)nc(-c2ccc(Cl)cc2Cl)n1-c1ccc(Cl)cc1 | 0.505 | 0.064 | 0.002 | – | – | – | – |
| Cc1c(C(=O)NN2CCCCC2)nc(-c2ccc(Cl)cc2Cl)n1-c1ccc(F)cc1 | 0.765 | 0.052 | – | – | – | – | – |
| Cc1c(C(=O)N[C@H]2CC[C@H](O)CC2)nc(-c2ccc(Cl)cc2Cl)n1-c1ccc(Cl)cc1 | 3.47 | 0.399 | 0.0501 | – | – | – | – |

| SMILES | Ki (Cannabinoid receptor 2) [µM] | Ki (Cannabinoid receptor 1 [1]) [µM] | Kb (Cannabinoid receptor 1 [2]) [µM] | Transport [3] [%] | efflux ratio (P-glycoprotein (ABCB1)) | ED50 (Rattus norvegicus) [mg/kg] | LED (Mus musculus) [mg/kg] |
| --- | --- | --- | --- | --- | --- | --- | --- |
| O=C(NN1CCCCC1)c1cn(-c2ccc(Cl)cc2)c(-c2ccc(Cl)cc2Cl)n1 | 0.542 | 0.023 | – | – | – | 11.7 | >30 |
| Cc1c(C(=O)N2CCc3ccccc3C2)nc(-c2ccc(Cl)cc2Cl)n1-c1ccc(Cl)cc1 | 0.696 | 0.034 | – | – | – | – | – |
| Cc1c(C(=O)NN2CCCCC2)nn(-c2ccc(Cl)cc2Cl)c1-c1ccc(Cl)cc1 [RIMONABANT] | – | – | – | 17.2 | – | 3.2 | 3 |
| COc1ccc(-n2c(-c3ccc(Cl)cc3Cl)nc(C(=O)NN3CCCCC3)c2C)cc1 | 0.326 | 0.106 | 0.002 | – | – | – | – |
| Cc1c(C(=O)N2CCC(O)CC2)nc(-c2ccc(Cl)cc2Cl)n1-c1ccc(Cl)cc1 | 3.96 | – | – | – | – | – | – |
| Cc1c(C(=O)NOC(C)(C)C)nc(-c2ccc(Cl)cc2Cl)n1-c1ccc(Cl)cc1 | 0.242 | 0.333 | 0.00631 | – | – | – | – |
| O=C(NN1CCCCC1)c1nc(-c2ccc(Cl)cc2Cl)n(-c2ccc(Cl)cc2)c1CF | 0.906 | 0.036 | 0.00126 | – | – | – | – |
| Cc1c(C(=O)NC2CCCCC2)nc(-c2ccc(Cl)cc2Cl)n1-c1ccc(Cl)cc1 | 0.16 | 0.035 | 0.000794 | – | – | – | – |
| Cc1c(C(=O)NN2CCCCC2)nc(-c2ccc(Cl)cc2)n1-c1ccc(Cl)cc1Cl | 0.208 | 0.403 | 0.02 | – | – | > 30 | – |
| Cc1c(C(=O)NN2CCCCC2)nc(-c2ccc(Cl)cc2Cl)n1-c1ccc(Cl)cc1 | 0.608 | – | 0.00251 | 24.2 | 1.2 | 2.4 | 10 |
| Cc1c(C(=O)NN2CC3CCCC3C2)nc(-c2ccc(Cl)cc2Cl)n1-c1ccc(Cl)cc1 (stereo not given) | 1.41 | 0.04 | – | – | – | – | – |
| Cc1c(C(=O)NN2CCCCC2)nc(-c2ccc(Cl)cc2Cl)n1-c1ccc(Cl)cn1 | 0.758 | – | – | – | – | – | – |
| Cc1c(C(=O)NN2CCOCC2)nc(-c2ccc(Cl)cc2Cl)n1-c1ccc(Cl)cc1 | 3.3 | 0.197 | – | – | – | – | – |
| Cl.Cl.O=C(NN1CCCCC1)c1nc(-c2ccc(Cl)cc2Cl)n(-c2ccc(Cl)cc2)n1 | 3.56 | 0.356 | 0.00501 | 28.3 | 1.5 | 23.6 | >30 |
| Cc1c(C(=O)NN2CCCC2)nc(-c2ccc(Cl)cc2Cl)n1-c1ccc(Cl)cc1 | 0.774 | 0.027 | – | – | – | – | – |
| Cc1c(C(=O)NN2CCCCC2)nc(-c2ccc(Cl)cc2Cl)n1-c1ccc(Br)cc1 | 0.489 | 0.06 | 0.00316 | – | – | – | – |
